# In ChEMBL document CHEMBL5365533, “DNA major versus minor groove occupancy of monomeric and dimeric crystal violet derivatives. Toward structural correlations” (Bioorg Med Chem, 2023):
# pIC50: −log10 of the molar value. The source made the active and inactive calls. The calls are words filed in the database; no cut-off is given here.
# Tests used:
# DNA [1] = assay: Displacement of Ethidium bromide from A5T5 (5'-GGGAAAAATTTTTCCCCC-3') DNA (unknown origin)/EtBr complex assessed as decrease in initial absorbance of DNA by crystal violet staining based analysis; format: nucleic-acid assay
# Calf thymus DNA [2] = assay: Binding affinity to calf thymus DNA assessed as change in melting temperature by UV thermal denaturation assay; format: nucleic-acid assay; settings: Bos taurus
# Procedure, shortened: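 CT DNA in 10 mM Tris-HCl pH 7.0 at a DNA:ligand ratio of 30:1, in 1 cm quartz cuvettes. Absorbance read every 2 °C from 25 to 95 °C, heating at 1 °C/min. Tm taken from first-derivative plots.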
# [3] = Displacement of Ethidium bromide from G5C5 (5'-AAAGGGGG-CCCCCTTT-3') DNA (unknown origin)/EtBr complex assessed as decrease in initial absorbance of DNA by crystal violet staining based analysis
# DNA [4] = assay: Displacement of Ethidium bromide from (AT)5 (5'-GGGATATA-TATATCCC-3') DNA (unknown origin)/EtBr complex assessed as decrease in initial absorbance of DNA by crystal violet staining based analysis; format: nucleic-acid assay
# [5] = Binding affinity to DDD hairpin DNA (unknown origin) assessed as binding constant at 100 uM by ITC analysis
# Procedure, shortened: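 Isothermal titration calorimetry of DDD hairpin (10 μM in cell) titrated with ligand (100 μM in syringe), 10 mM Tris-HCl pH 7.0, 30 °C; 25 injections of 10 μL. Heats of dilution subtracted; single-site binding model fitted; K averaged from triplicate experiments.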
# [6] = Binding affinity to DDD hairpin DNA (unknown origin) in Tris-HCl buffer at pH 5.0 assessed as negative induced CD bands formation at 310nm at 1 mM incubated for 5 mins by CD spectra analysis
# Procedure, shortened: (§1)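 Ligand (1 mM stock) added in small aliquots to DDD hairpin (8.8 μM) in 10 mM Tris-HCl pH 5.0; mixed by inversion and incubated 5 min at 20 °C. CD recorded 215–350 nm in 0.5 nm steps as the average of three scans.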
# [7] = Displacement of Ethidium bromide from NFAT1 (5-GAAAAA-3') hairpin DNA (unknown origin)/EtBr complex assessed as binding constant by crystal violet staining based analysis
# [8] = Displacement of Ethidium bromide from STAT6 (5'-TCCTAG-3') hairpin DNA (unknown origin)/EtBr complex assessed as decrease in initial absorbance of DNA by crystal violet staining based analysis
# Calf thymus DNA [9] = assay: Binding affinity to calf thymus DNA in Tris-HCl buffer at pH 7.0 assessed as change in entropy at 100 uM by isothermal titration […] analysis; format: nucleic-acid assay; settings: Bos taurus
# Procedure, shortened: (§2)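 ITC of CT DNA (100 μM/bp in cell) titrated with ligand (100 μM in syringe), 10 mM Tris-HCl pH 7.0; 25 injections of 10 μL at 30 °C, or for one ligand 50 injections of 5 μL at 27 °C. Buffer-into-DNA heats subtracted; single-site model gives K, N, ΔH and ΔS.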
# Calf thymus DNA [10] = assay: Binding affinity to calf thymus DNA in Tris-HCl buffer at pH 7.0 assessed as decrease in viscosity incubated for 30 mins by Ostwald viscometer analysis; format: nucleic-acid assay; settings: Bos taurus
# Procedure, shortened: (§3)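 Ostwald viscometer at 23.0 ± 1 °C. CT DNA held at 300 μM/bp in 10 mM Tris-HCl pH 7.0 with ligand or ethidium at 0–26 μM, incubated 30 min before timing flow. (η/η0)^1/3 plotted against [ligand]/[DNA]; three replicates, SD shown.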
# AT rich DNA [11] = assay: Displacement of Ethidium bromide from AT3 (5'-ATATAT-3') hairpin DNA (unknown origin)/EtBr complex assessed as decrease in initial absorbance of DNA by crystal violet staining based analysis; format: nucleic-acid assay
# [12] = Displacement of Ethidium bromide from G6 (5'-GGGGGG-3') hairpin DNA (unknown origin)/EtBr complex assessed as decrease in initial absorbance of DNA by crystal violet staining based analysis
# Calf thymus DNA [13] = assay: Binding affinity to calf thymus DNA in Tris-HCl buffer at pH 7.0 assessed as differential groove occupancy at 100 uM by ITC analysis; format: nucleic-acid assay; settings: Bos taurus; procedure, shortened: as §2
# [14] = Displacement of Ethidium bromide from cMyc (5'-CACGTG-3') hairpin DNA (unknown origin)/EtBr complex assessed as decrease in initial absorbance of DNA by crystal violet staining based analysis
# Calf thymus DNA [15] = assay: Binding affinity to calf thymus DNA in Tris-HCl buffer at pH 7.0 assessed as change in enthalpy at 100 uM by isothermal titration […] analysis; format: nucleic-acid assay; settings: Bos taurus; procedure, shortened: as §2
# Calf thymus DNA [16] = assay: Ratio of Kapp for displacement of ethidium bromide from calf thymus DNA/EtBr complex to Kapp for displacement of ethidium bromide from calf thymus DNA/EtBr in presence of methyl green; format: nucleic-acid assay; settings: Bos taurus
# Procedure, shortened: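 Fluorescence titration of CT DNA (1.0 μM/bp) plus ethidium (0.5 μM), with or without netropsin or methyl green (0.5 μM each), against increasing ligand in 10 mM Tris-HCl pH 7.0. Excitation 520 nm, emission 590 nm, read after 3 min equilibration. C50 is the concentration giving 50% fluorescence loss; Kapp = 9.5×10^6 M⁻¹ × C_ethidium/C50.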
# DNA [17] = assay: Binding affinity to pUC-19 plasmid DNA (unknown origin) assessed as DNA cleavage incubated for 30 mins in presence of BamHI restriction enzyme by ethidium bromide staining based agarose gel electrophoresis analysis; format: nucleic-acid assay
# Procedure, shortened: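 pUC-19 linearized with AlwNI (37 °C, 30 min), enzyme heat-killed at 80 °C for 20 min, then incubated with varying ligand concentrations. BamHI digestion for 30 min at 37 °C. Run on 1% agarose containing ethidium bromide, 120 V for 40 min; visualized by UV transillumination.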
# [18] = Displacement of Ethidium bromide from STAT6 (5'-TCCTAG-3') hairpin DNA (unknown origin)/EtBr complex assessed as binding constant by crystal violet staining based analysis
# [19] = Displacement of Ethidium bromide from cMyc (5'-CACGTG-3') hairpin DNA (unknown origin)/EtBr complex assessed as binding constant by crystal violet staining based analysis
# [20] = Displacement of Ethidium bromide from DDD (5-CGAATT-3') hairpin DNA (unknown origin)/EtBr complex assessed as decrease in initial absorbance of DNA by crystal violet staining based analysis
# Calf thymus DNA [21] = assay: Binding affinity to calf thymus DNA assessed as hypochromic shift by UV spectroscopic analysis; format: nucleic-acid assay; settings: Bos taurus
# Procedure, shortened: (§4)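 UV titration in 10 mM Tris-HCl pH 7.0 with ligand fixed at 5.0 μM and CT DNA:ligand ratios of 0:1, 1:1, 2:1, 5:1, 10:1 and 30:1.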
# [22] = Binding affinity to DDD hairpin DNA (unknown origin) in Tris-HCl buffer at pH 5.0 assessed as negligible changes in helicity band formation at 245nm at 1 mM incubated for 5 mins by CD spectra analysis; procedure, shortened: as §1
# [23] = Binding affinity to DDD (5-CGAATT-3') hairpin DNA (unknown origin) assessed as binding constant by isothermal titration calorimetry
# [24] = Binding affinity to DDD hairpin DNA (unknown origin) in Tris-HCl buffer at pH 5.0 assessed as reduction in base stacking band formation at 280nm at 1 mM incubated for 5 mins by CD spectra analysis; procedure, shortened: as §1
# Calf thymus DNA [25] = assay: Binding affinity to calf thymus DNA assessed as bathochromic shift by UV spectroscopic analysis; format: nucleic-acid assay; settings: Bos taurus; procedure, shortened: as §4
# AT rich DNA [26] = assay: Displacement of Ethidium bromide from AT3 (5'-ATATAT-3') hairpin DNA (unknown origin)/EtBr complex assessed as binding constant by crystal violet staining based analysis; format: nucleic-acid assay
# [27] = Displacement of Ethidium bromide from NFAT1 (5-GAAAAA-3') hairpin DNA (unknown origin)/EtBr complex assessed as decrease in initial absorbance of DNA by crystal violet staining based analysis
# Calf thymus DNA [28] = assay: Binding affinity to calf thymus DNA in Tris-HCl buffer at pH 7.0 assessed as minimal change in viscosity incubated for 30 mins by Ostwald viscometer analysis; format: nucleic-acid assay; settings: Bos taurus; procedure, shortened: as §3
# Calf thymus DNA [29] = assay: Binding affinity to calf thymus DNA in Tris-HCl buffer at pH 7.0 assessed as rigidification of DNA from intercalation of drug incubated for 30 mins by Ostwald viscometer analysis; format: nucleic-acid assay; settings: Bos taurus; procedure, shortened: as §3
# Calf thymus DNA [30] = assay: Binding affinity to calf thymus DNA in Tris-HCl buffer at pH 7.0 assessed as lengthening of DNA from intercalation of drug incubated for 30 mins by Ostwald viscometer analysis; format: nucleic-acid assay; settings: Bos taurus; procedure, shortened: as §3
SMILES,C50 (DNA [1]) [µM],ΔTm (Calf thymus DNA [2]) [°C],C50 [3] [µM],C50 (DNA [4]) [µM],K [5],C50 [8] [µM],C50 (AT rich DNA [11]) [µM],C50 [12] [µM],C50 [14] [µM],C50 [20] [µM],C50 [27] [µM],other results
CN(C)c1ccc(C(=C2C=CC(=[N+](C)C)C=C2)c2ccc(N(C)C)c(-c3ccccc3)c2)cc1-c1ccccc1,1.83,1.6,2.09,1.81,0.3 10^5/M,–,–,–,–,–,–,–
CN(C)c1ccc(C(=C2C=CC(=[N+](C)C)C(c3ccccc3)=C2)c2ccc(N(C)C)c(-c3ccccc3)c2)cc1-c1ccccc1,3.13,2.2,3.36,2.71,48.7 10^5/M,–,–,–,–,–,–,–
CC1=CC(=[N+](C)C)C=CC1=C(c1ccc(N(C)C)cc1C)c1ccc(N(C)C)cc1C,2.4,2.6,7.21,2.3,1.2 10^5/M,–,–,–,–,–,–,–
CN(C)c1ccc(C(=C2C=CC(=[N+](C)C)C=C2)c2ccc3cc(N(C)C)ccc3c2)cc1,0.52,4.6,0.88,0.32,3.1 10^5/M,–,–,–,–,–,–,–

# The next lines start with results.
C50 (DNA [1]) [µM],ΔTm (Calf thymus DNA [2]) [°C],C50 [3] [µM],C50 (DNA [4]) [µM],K [5],C50 [8] [µM],C50 (AT rich DNA [11]) [µM],C50 [12] [µM],C50 [14] [µM],C50 [20] [µM],C50 [27] [µM],SMILES,other results
–,3.3,–,–,7.5 10^5/M,1.12,1.21,1.1,1.8,0.78,1.27,CN(C)c1ccc(C(=C2C=CC(=[N+](C)C)C=C2)c2ccc(/C=C/c3cc4c(cc3/C=C/c3ccc(C(=C5C=CC(=[N+](C)C)C=C5)c5ccc(N(C)C)cc5)cc3)OCO4)cc2)cc1,Activity [6]: Active; K [7]: 49.8 10^5/M; deltaS (Calf thymus DNA [9]): 0.316 kcal/mol; Activity (Calf thymus DNA [10]): Dose-Dependent Effect; Activity (Calf thymus DNA [13]): Active; deltaH (Calf thymus DNA [15]): 85.8 kcal/mol; Ratio (Calf thymus DNA [16]): > 8; pIC50 (DNA [17]): 5.27; K [18]: 2.22 10^5/M; K [19]: 32000 M⁻¹; Activity (Calf thymus DNA [21]): Active; Activity [22]: Active; K [23]: 7.54 10^5/M; Activity [24]: Active; Activity (Calf thymus DNA [25]): Active; K (AT rich DNA [26]): 5.79 10^5/M
–,2.6,–,–,2.4 10^5/M,1.32,1.36,1.25,1.42,1.47,1.23,CN(C)c1ccc(C(=C2C=CC(=[N+](C)C)C=C2)c2ccc(-c3cc4c(cc3-c3ccc(C(=C5C=CC(=[N+](C)C)C=C5)c5ccc(N(C)C)cc5)cc3)OCO4)cc2)cc1,–
2.61,6.2,2.99,2.75,96.4 10^5/M,–,–,–,–,–,–,CN(C)c1ccc(C(=C2C=CC(=[N+](C)C)C=C2)c2ccc(N(C)C)c(-c3ccccc3)c2)cc1,Ratio (Calf thymus DNA [16]): 2.3
–,2.6,–,–,0.5 10^5/M,1.91,1.52,1.32,1.95,1.27,2.22,CN(C)c1ccc(C(=C2C=CC(=[N+](C)C)C=C2)c2ccc(C#Cc3cc4c(cc3C#Cc3ccc(C(=C5C=CC(=[N+](C)C)C=C5)c5ccc(N(C)C)cc5)cc3)OCO4)cc2)cc1,–
–,3.6,–,–,21.1 10^5/M,0.56,1.11,0.51,0.57,0.54,0.69,CN(C)c1ccc(C(=C2C=CC(=[N+](C)C)C=C2)c2ccccc2-c2ccccc2-c2ccccc2C(=C2C=CC(=[N+](C)C)C=C2)c2ccc(N(C)C)cc2)cc1,K [7]: 1.14 10^5/M; Activity (Calf thymus DNA [28]): Dose-Dependent Effect; pIC50 (DNA [17]): 4.17; K [18]: 1.8 10^5/M; K [19]: 114000 M⁻¹; Activity (Calf thymus DNA [21]): Active; K [23]: 21.1 10^5/M; Activity (Calf thymus DNA [29]): Active; Activity (Calf thymus DNA [25]): Active; Activity (Calf thymus DNA [30]): Active; K (AT rich DNA [26]): 0.32 10^5/M
